Format in all cases: functional
Test [1] concerns Staphylococcus aureus. Put plainly: Antimicrobial activity against wild-type Staphylococcus aureus 516 by broth microdilution method. Summed up: (§1)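 Broth microdilution following CLSI guidelines. Values under 12.5 μM are averages of three or more replicates.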
In test [2] the test system is Staphylococcus aureus. Put plainly: Antimicrobial activity against Staphylococcus aureus 2375 harboring GyrA S84L mutant, GyrB R144A mutant and ParC S80Y/E84G/V693M mutant and ParE N141S mutant by broth microdilution method. Background: Dilution methods test growth across graded concentrations, often in twofold steps.
In test [3] the test system is Streptococcus pneumoniae. Put plainly: Antimicrobial activity against Streptococcus pneumoniae 2800 harboring GyrB K143I/T172A mutant by broth microdilution method.
The test system of test [4] is Streptococcus pneumoniae. Put plainly: Antimicrobial activity against wild-type Streptococcus pneumoniae 548 by broth microdilution method. The gist of the method: as §1
The subject of test [5] is Staphylococcus aureus. Put plainly: Antimicrobial activity against Staphylococcus aureus 2792 harboring wild-type GyrA and GyrB R144A mutant by broth microdilution method.
Test [6] has as its system Streptococcus pneumoniae. In words: Antimicrobial activity against Streptococcus pneumoniae 2485 harboring GyrA S81F mutant, GyrB D160E/T329A mutant and ParC S79F mutant by broth microdilution method.

Results on 2 compounds are retold here after ChEMBL document CHEMBL3352584, “Novel DNA gyrase inhibiting spiropyrimidinetriones with a benzisoxazole scaffold: SAR and in vivo characterization” (J Med Chem, 2014).

SMILES strings stand for the structures. Values after ≈ are worked out from the molar mass of the structure shown.

As usually defined, the MIC is the least concentration at which growth counts as inhibited. A higher MIC goes with a less susceptible organism.

On to `CO[C@@H]1[C@@H](OC(N)=O)[C@@H](O)[C@H](Oc2ccc3c(O)c(NC(=O)c4ccc(O)c(CC=C(C)C)c4)c(=O)oc3c2C)OC1(C)C` [NOVOBIOCIN], for which the MIC in test [1] is 0.13 mg/L (≈ 0.212 µM); in test [2], 4.3 mg/L (≈ 7.02 µM); in test [3] it was more than 16 mg/L; in test [4], 1 mg/L (≈ 1.63 µM); in test [5] it was 32 mg/L (≈ 52.2 µM); in test [6], 0.13 mg/L (≈ 0.212 µM).

`C[C@H]1COc2c(N3CCN(C)CC3)c(F)cc3c(=O)c(C(=O)O)cn1c23.C[C@H]1COc2c(N3CCN(C)CC3)c(F)cc3c(=O)c(C(=O)O)cn1c23.O` [LEVOFLOXACIN]: the MIC was 0.13 mg/L in test [1], more than 16 mg/L in test [2] and 0.25 mg/L in test [5].
